{
  "source": "ChEMBL document CHEMBL3217467",
  "about": "“A structure-activity relationship study on multi-heterocyclic molecules: two linked thiazoles are required for cytotoxic activity” (Medchemcomm, 2013)",
  "key": {"HCT-116 [1]": {"tested_on": "HCT-116", "assay": "Cytotoxicity against human HCT116 cells assessed as growth inhibition after 72 hrs by CCK8 assay", "type": "functional, cell-based", "details": "HCT-116, 72 h", "how_it_was_run": "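HCT-116 cells seeded at 3000/well in DMEM with 10% FBS and left 24 h to adhere at 37°C in CO2. They were then exposed for 72 h to 1, 2, 5, 10, 20, 30 and 40 μM, with 1% DMSO and media-only controls. Readout was CCK-8 reduction, 1 h, absorbance at 450 nm. IC50 was taken from log concentration versus % survival curves; three experiments, quadruplicate points.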"}, "HCT-116 [2]": {"tested_on": "HCT-116", "assay": "Induction of apoptosis in human HCT116 cells assessed as plasma membrane budding at 10 uM after 24 hrs by Hoechst 33342 staining based microscopic analysis", "type": "functional, cell-based", "how_it_was_run": "(§1)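 HCT 116 cells were plated at 20,000 per dish 24 h before treatment, then given 10 μM compound or 1% (v/v) DMSO control for 24 h. They were fixed in 1.5% glutaraldehyde in PBS for 1 h, washed with PBS, stained with 5 μg/ml Hoechst 33342 and imaged by confocal microscopy.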"}, "HCT-116 [3]": {"tested_on": "HCT-116", "assay": "Induction of apoptosis in human HCT116 cells assessed as intact plasma membranes at 10 uM after 24 hrs by Hoechst 33342 staining based microscopic analysis", "type": "functional, cell-based", "how_it_was_run": "as §1"}, "HCT-116 [4]": {"tested_on": "HCT-116", "assay": "Induction of apoptosis in human HCT116 cells assessed as chromatin condensation at 10 uM after 24 hrs by Hoechst 33342 staining based microscopic analysis", "type": "functional, cell-based", "how_it_was_run": "as §1"}, "HCT-116 [5]": {"tested_on": "HCT-116", "assay": "Induction of apoptosis in human HCT116 cells assessed as cell shrinkage and nuclear condensation at 10 uM after 24 hrs by Hoechst 33342 staining based microscopic analysis", "type": "functional", "how_it_was_run": "as §1"}, "HCT-116 [6]": {"tested_on": "HCT-116", "assay": "Cytotoxicity against human HCT116 cells assessed as growth inhibition at 40 uM after 72 hrs by CCK8 assay", "type": "functional", "details": "HCT-116, 72 h, read-out: GI", "how_it_was_run": "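HCT-116 cells seeded at 3000/well in DMEM with 10% FBS and allowed 24 h at 37°C in CO2. They were then treated 72 h at a single 40 uM concentration, with media-only and 1% DMSO controls. Fresh serum-free medium plus CCK-8 was added for 1 h at 37°C, and absorbance read at 450 nm as % cell survival.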"}, "HCT-116 [7]": {"tested_on": "HCT-116", "assay": "Induction of apoptosis in human HCT116 cells assessed as nuclear condensation at 10 uM after 24 hrs by Hoechst 33342 staining based microscopic analysis", "type": "functional", "how_it_was_run": "as §1"}},
  "note": "Activity calls are given as the source filed them. The calls are words filed in the database; no cut-off is given here.",
  "data": [
    {"smiles": "COC(=O)c1coc(-c2coc([C@@H](NC(=O)OC(C)(C)C)[C@@H](C)OC(C)(C)C)n2)n1", "values": [
      {"measurement": "IC50", "setting": "HCT-116 [1]", "value": "> 100", "unit": "µM"}
    ]},
    {"smiles": "CCOC(=O)c1csc(-c2csc(-c3csc([C@@H](NC(=O)OC(C)(C)C)[C@@H](C)OC(C)(C)C)n3)n2)n1", "values": [
      {"measurement": "Activity", "setting": "HCT-116 [2]", "value": "inactive"},
      {"measurement": "Activity", "setting": "HCT-116 [3]", "value": "Active"},
      {"measurement": "Activity", "setting": "HCT-116 [4]", "value": "Active"},
      {"measurement": "Activity", "setting": "HCT-116 [5]", "value": 30, "unit": "%"},
      {"measurement": "IC50", "setting": "HCT-116 [1]", "value": 26.5, "unit": "µM"},
      {"measurement": "inhibition of growth at 40 µM", "setting": "HCT-116 [6]", "value": "> 50", "unit": "%"}
    ]},
    {"smiles": "COC(=O)c1nc(-c2csc(-c3csc(-c4coc(-c5coc([C@@H](NC(=O)OC(C)(C)C)[C@@H](C)OC(C)(C)C)n5)n4)n3)n2)oc1-c1ccccc1", "values": [
      {"measurement": "IC50", "setting": "HCT-116 [1]", "value": 18.2, "unit": "µM"},
      {"measurement": "inhibition of growth at 40 µM", "setting": "HCT-116 [6]", "value": "> 50", "unit": "%"}
    ]},
    {"smiles": "CCOC(=O)c1csc(-c2coc(-c3coc([C@@H](NC(=O)OC(C)(C)C)[C@@H](C)OC(C)(C)C)n3)n2)n1", "values": [
      {"measurement": "Activity", "setting": "HCT-116 [2]", "value": "inactive"},
      {"measurement": "Activity", "setting": "HCT-116 [3]", "value": "Active"},
      {"measurement": "Activity", "setting": "HCT-116 [4]", "value": "Active"},
      {"measurement": "Activity", "setting": "HCT-116 [7]", "value": 12, "unit": "%"}
    ]},
    {"smiles": "COC(=O)c1nc(-c2csc(-c3csc(-c4csc(-c5csc([C@@H](NC(=O)OC(C)(C)C)[C@@H](C)OC(C)(C)C)n5)n4)n3)n2)oc1-c1ccccc1", "values": [
      {"measurement": "IC50", "setting": "HCT-116 [1]", "value": 18.7, "unit": "µM"},
      {"measurement": "inhibition of growth at 40 µM", "setting": "HCT-116 [6]", "value": "> 50", "unit": "%"}
    ]},
    {"smiles": "CCOC(=O)c1csc(-c2csc([C@@H](NC(=O)OC(C)(C)C)[C@@H](C)OC(C)(C)C)n2)n1", "values": [
      {"measurement": "IC50", "setting": "HCT-116 [1]", "value": 19.4, "unit": "µM"},
      {"measurement": "inhibition of growth at 40 µM", "setting": "HCT-116 [6]", "value": "> 50", "unit": "%"}
    ]}
  ]
}
